{"source": "ChEMBL document CHEMBL2150888", "about": "“Conformationally constrained peptides from CD2 to modulate protein-protein interactions between CD2 and CD58” (J Med Chem, 2011)", "key": {"[1]": {"assay": "Toxicity in human Caco2 cells assessed as cell viability at 200 uM incubated for 2 hrs by CellTiter-Glo assay", "type": "cell-based", "details": "Caco-2 cells, read-out: Activity", "method_in_brief": "(§1)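 Caco-2 cells exposed to peptide (200–0.1 µM, diluted in serum-free medium from DMSO stock) for 2 and 3 h, washed with PBS, then CellTiter-Glo luminescence read. Blank-subtracted, with 0.1% SDS and 1% DMSO controls. Viability relative to cells without peptide; triplicates in two independent runs.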"}, "[2]": {"target": "T1, Lymphocyte function-associated antigen 3/T-cell surface antigen CD2 (Homo sapiens) (UniProt P06729+P19256)", "assay": "Inhibition of CD2-CD58 protein-protein interaction assessed as inhibition of cell adhesion between CD58 expressing human Caco2 cells and CD2 expressing human Jurkat cells at =< 1 uM by BCECF-AM fluorescent dye based fluorimetric assay"}, "[3]": {"assay": "Toxicity in human Jurkat cells assessed as cell viability incubated for 2 hrs by CellTiter-Glo assay", "type": "cell-based", "details": "read-out: Activity", "method_in_brief": "(§2)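 Jurkat suspensions treated in tubes with peptide (diluted in serum-free medium from DMSO stock) for 2 h, washed by centrifugation, then CellTiter-Glo luminescence read on a microplate. Blank-subtracted, with SDS and 1% DMSO controls. Viability relative to cells without peptide; triplicates in two independent runs.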"}, "[4]": {"assay": "Toxicity in human Jurkat cells assessed as cell viability at 200 yuM incubated for 2 hrs by CellTiter-Glo assay", "type": "cell-based", "details": "read-out: Activity", "method_in_brief": "as §2"}, "[5]": {"assay": "Toxicity in human Caco2 cells assessed as cell viability incubated for 2 hrs by CellTiter-Glo assay", "type": "cell-based", "details": "Caco-2 cells, read-out: Activity", "method_in_brief": "as §1"}, "[6]": {"target": "T2, Lymphocyte function-associated antigen 3/T-cell surface antigen CD2 (Homo sapiens, UniProt P06729+P19256)", "T2 sequence (P06729 whole entry)": "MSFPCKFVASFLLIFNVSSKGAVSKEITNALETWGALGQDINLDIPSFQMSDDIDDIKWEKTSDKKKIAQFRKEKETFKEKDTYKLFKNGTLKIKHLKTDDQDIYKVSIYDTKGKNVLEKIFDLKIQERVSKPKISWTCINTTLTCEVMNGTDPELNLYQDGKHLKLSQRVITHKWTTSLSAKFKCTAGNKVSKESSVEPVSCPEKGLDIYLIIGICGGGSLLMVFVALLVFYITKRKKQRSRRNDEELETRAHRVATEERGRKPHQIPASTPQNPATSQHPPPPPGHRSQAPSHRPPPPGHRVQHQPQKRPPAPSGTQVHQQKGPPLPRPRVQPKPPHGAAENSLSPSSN", "T2 sequence (P19256 whole entry)": "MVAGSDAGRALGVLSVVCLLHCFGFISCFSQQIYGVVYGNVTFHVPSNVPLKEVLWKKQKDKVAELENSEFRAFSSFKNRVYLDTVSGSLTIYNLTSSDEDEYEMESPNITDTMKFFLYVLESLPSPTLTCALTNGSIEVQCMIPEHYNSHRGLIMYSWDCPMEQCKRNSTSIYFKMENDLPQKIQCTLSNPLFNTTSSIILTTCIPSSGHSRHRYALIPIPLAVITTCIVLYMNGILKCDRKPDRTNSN", "assay": "(§3) Inhibition of CD2-CD58 protein-protein interaction assessed as inhibition of cell adhesion between CD58 expressing human Caco2 cells and CD2 expressing human Jurkat cells by BCECF-AM fluorescent dye based fluorimetric assay"}, "[7]": {"target": "T1, Lymphocyte function-associated antigen 3/T-cell surface antigen CD2 (Homo sapiens)", "assay": "as §3", "set-up": "concentration or dose not given beside the values", "details": "concentration not given here"}, "T-cell": {"tested_on": "T-cell", "assay": "Inhibition of T-cell response to type 2 collagen in type 2 collagen primed T cells derived from transgenic mouse expressing functional HLA-DQ8 by [3H]thymidine incorporation assay", "type": "cell-based", "method_in_brief": "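Lymph node cells (draining popliteal, caudal, lumbar) taken 10 days after intradermal tail-base immunization of HLA-DQ8 transgenic mice with 200 µg native chick CII in CFA (1:1). 1 × 10^6 LNC challenged in vitro with CII at 50 µg/mL, with peptide at four concentrations (10–.01 µM); 3H-thymidine (1 µCi/well) pulse for last 18 h; Δcpm = test minus medium control; mean ±S.D., N = 4.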"}}, "note": "pIC50: −log10 of the molar value. *1 amine or outer side, *2 acyl side, *3 side chain or, on linkers, in order; H or OH if unused. Where a SMILES comes first, the peptide text is derived from it. [ ]: non-standard residue; d: D form. X1 = O=C(CCc1cccc2c1oc1c(CCN[*:1])cccc12)[*:2]"}
{"compound": "CC[C@H](C)[C@@H]1NC(=O)[C@H](Cc2ccc(O)cc2)NC(=O)[C@H](CC(=O)O)NC(=O)CCc2cccc3c2Oc2c(cccc2-3)CCNC(=O)[C@H](CC(=O)O)NC(=O)[C@H](CC(=O)O)NC(=O)[C@H](CCCCN)NC1=O", "note": "(cyclo(DD[X1]DYIK))", "values": [{"measurement": "viability at 2 h, 200 µM", "setting": "[1]", "value": 90, "unit": "%"}, {"measurement": "inhibition", "setting": "[2]", "value": 80, "unit": "%"}, {"measurement": "viability at 2 h", "setting": "[3]", "value": "> 95", "unit": "%"}, {"measurement": "viability at 2 h, 200 µM", "setting": "[4]", "value": 90, "unit": "%"}, {"measurement": "viability at 2 h", "setting": "[5]", "value": "> 95", "unit": "%"}, {"measurement": "pIC50", "setting": "[6]", "value": 7.95}]}
{"compound": "CC[C@H](C)[C@@H]1NC(=O)[C@H](CCCCN)NC(=O)[C@H](CC(=O)O)NC(=O)[C@H](CC(=O)O)NC(=O)[C@@H]2CCCN2C(=O)[C@H]2CCCN2C(=O)[C@H](CC(=O)O)NC(=O)[C@H](Cc2ccc(O)cc2)NC1=O", "values": [{"measurement": "inhibition", "setting": "[7]", "value": "< 20", "unit": "%"}]}
{"compound": "CC[C@H](C)[C@@H]1NC(=O)[C@H](CCCCN)NC(=O)[C@H](CC(=O)O)NC(=O)[C@H](CC(=O)O)NC(=O)CCc2cccc3c2Oc2c(cccc2-3)CCNC(=O)[C@H](CC(=O)O)NC(=O)[C@H](Cc2ccc(O)cc2)NC1=O", "note": "(cyclo(DDKIYD[X1]))", "values": [{"measurement": "inhibition", "setting": "[7]", "value": "< 20", "unit": "%"}]}
{"compound": "CC[C@H](C)[C@@H]1NC(=O)[C@H](Cc2ccc(O)cc2)NC(=O)[C@H](CC(=O)O)NC(=O)CCc2cccc3c2Oc2c(cccc2-3)CCNC(=O)[C@H](CC(=O)O)NC(=O)[C@H](CC(=O)O)NC(=O)[C@H]([C@@H](C)CC)NC(=O)[C@H](CCCCN)NC(=O)[C@H](CO)NC1=O", "note": "(cyclo(DD[X1]DYISKI))", "values": [{"measurement": "inhibition", "setting": "[7]", "value": "< 20", "unit": "%"}]}
{"compound": "H-KGKTDAISVKAI-NH2", "values": [{"measurement": "inhibition", "setting": "[7]", "value": 18, "unit": "%"}]}
{"compound": "CC[C@H](C)[C@@H]1NC(=O)[C@H](CC(=O)O)NC(=O)[C@H](CC(=O)O)NC(=O)[C@@H]2CCCN2C(=O)[C@H]2CCCN2C(=O)[C@H](CC(=O)O)NC(=O)[C@H](Cc2ccc(O)cc2)NC(=O)[C@H]([C@@H](C)CC)NC(=O)[C@H](CO)NC(=O)[C@H](CCCCN)NC1=O", "values": [{"measurement": "viability at 2 h", "setting": "[3]", "value": "> 95", "unit": "%"}, {"measurement": "viability at 2 h", "setting": "[5]", "value": "> 95", "unit": "%"}, {"measurement": "inhibition", "setting": "T-cell", "value": "Dose-dependent effect"}]}
{"compound": "CC[C@H](C)[C@@H]1NC(=O)[C@H](CC(=O)O)NC(=O)[C@H](CC(=O)O)NC(=O)CCc2cccc3c2Oc2c(cccc2-3)CCNC(=O)[C@H](CC(=O)O)NC(=O)[C@H](Cc2ccc(O)cc2)NC(=O)[C@H]([C@@H](C)CC)NC(=O)[C@H](CO)NC(=O)[C@H](CCCCN)NC1=O", "note": "(cyclo(DDIKSIYD[X1]))", "values": [{"measurement": "inhibition", "setting": "[7]", "value": "< 20", "unit": "%"}]}
